Assay outcomes deposited in PubChem BioAssay by Broad Institute.
HSF1 inh = HSF1 inhibition. NIH3T3-HGL HSE-luciferase, MG132-induced, luminescence 8 h; stronger effect = lower value. activity change, negative = inhibition, % at 7.5 µM (by protocol). 0.77% of 300,000 active;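 active = more than half of replicate wells show activity change below -50%, luminescence cut by over half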;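 also: luciferase reports HSF-1 transcriptional activity via heat shock element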
HIF activator = HIF pathway transcriptional activation | U2OS HRE-luciferase reporter, luminescence; normalized: DMSO 0%, desferrioxamine 100% | activation, % at 7.5 µM (by protocol) | 0.32% of 300,000 active | AID 1910;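 active = mean activation of at least 10% of the iron chelator positive control signal, with at least half of replicates also reaching 10%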
HSF-1 act = increases HSF-1 driven luciferase reporter signal | NIH3T3-HGL HSF-1 luciferase reporter, MG132, 8 h; 100% = twice DMSO control signal | activation, % at 9 µM | 1.7% of 300,000 active;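 active = mean replicate activation of at least 50% with a set share of replicates each reaching 50%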
Calb FLC = C. albicans growth modulation with fluconazole | C. albicans CaCi-2 + fluconazole, Alamar Blue growth, 48 h | growth inhibition, % (no concentration beside the values) | 0.57% of 300,000 active;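 active = growth inhibition above about 58% in most replicates, limit read from the data, passing the limit was not always enough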;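 also: all wells also contain fluconazole at 8 µg/ml as a sub-toxic cotreatment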
T cruzi inh = T. cruzi replication inhibition; T. cruzi beta-gal in NIH3T3, luminescence, 90 h; inhibition, % (no concentration beside the values); 1.4% of 300,000 active; AID 1885;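 active = mean inhibition across valid replicates above about 55%, limit read from the data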;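 also: signal also drops with host cell toxicity which is not excluded here; higher percent means less beta-gal luminescence so fewer parasites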
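System: Mouse NIH/3T3 fibroblasts infected with β-gal-expressing T. cruzi Tulahuen C4 | Quantity: NIH/3T3 cells, 5,000 per well | Reagent: 5000 reporter trypomastigotes per well | Dosing: Compound pinned at 50 nL/well, DMSO | Schedule: 3 h host attachment, then at least 90 h co-culture | Detection: GalScreen luminescence, 60 min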
Numbers stand for hits. Rows were chosen to be rich in hits. Some 4.4% of all compounds tested hit in one or more screens of this group.

O=[N+]([O-])c1ccc(NCc2ccc(Cl)cc2)nc1 was read as HSF1 inh inactive, HIF activator inactive, HSF-1 act inactive, Calb FLC inactive and T cruzi inh inactive.
Screening CC(C)c1ccc(S(=O)(=O)N2CCN(C(=O)C3CCCC3)CC2)cc1 returned HSF1 inh inactive, HIF activator inactive, HSF-1 act inactive, Calb FLC inactive and T cruzi inh inactive.
Screening S=C(NCc1ccccc1)N1CCn2cccc2C1c1cccnc1 (stereo not given) returned HSF1 inh inactive, HIF activator inactive, HSF-1 act inactive, Calb FLC inactive and T cruzi inh 59.
For COC(=O)c1cc(NC(=O)c2cc(-c3ccc(Cl)cc3)oc2C(F)(F)F)ccc1N1CCOCC1 the results were HSF1 inh inactive, HIF activator inactive, HSF-1 act inactive, Calb FLC inactive and T cruzi inh 62.8.
`Cc1ccc(-c2noc(CCC(=O)Nc3cc(C)ccn3)n2)cc1` gave HSF1 inh inactive, HIF activator inactive, HSF-1 act 69, Calb FLC inactive and T cruzi inh inactive.
COC(=O)CNC(c1ccccc1)c1cc(Br)ccc1NC(=O)CNC(=O)OCc1ccccc1 (stereo not given) was read as HSF1 inh inactive, HIF activator inactive, HSF-1 act inactive, Calb FLC inactive and T cruzi inh inactive.
Screening CC1CCCCN1C(=O)CCNS(=O)(=O)c1ccc2c(c1)c(=O)n(C)c(=O)n2C (stereo not given) returned HSF1 inh inactive, HIF activator inactive, HSF-1 act inactive, Calb FLC inactive and T cruzi inh inactive.
`C=CC[C@@H]1Cc2c(Br)ccc(Br)c2[C@@H](CC=C)N1` gave HSF1 inh inactive, HIF activator inactive, HSF-1 act 61, Calb FLC inactive and T cruzi inh inactive.
For O=C(COC(=O)c1ccccc1-c1ccccc1[N+](=O)[O-])c1ccccc1 the results were HSF1 inh inactive, HIF activator inactive, HSF-1 act inactive, Calb FLC inactive and T cruzi inh inactive.
Screening CC(=O)Nc1ccc(S(=O)(=O)N2CC3(C)CC2CC(C)(C)C3)cc1 (stereo not given) returned HSF1 inh inactive, HIF activator inactive, HSF-1 act inactive, Calb FLC inactive and T cruzi inh inactive.
`Clc1ccc2nc(-c3ccc(Br)s3)cn2c1` gave HSF1 inh inactive, HIF activator inactive, HSF-1 act inactive, Calb FLC inactive and T cruzi inh inactive.
COc1ccc2nc(C)cc(N/N=C/c3ccc(F)cc3)c2c1 was read as HSF1 inh inactive, HIF activator inactive, HSF-1 act inactive, Calb FLC inactive and T cruzi inh 60.8.
Screening CC(=O)Nc1ccc(NC(=O)C(C)OC(=O)CCCOc2ccc(Cl)cc2C)cc1 (stereo not given) returned HSF1 inh inactive, HIF activator inactive, HSF-1 act inactive, Calb FLC inactive and T cruzi inh inactive.
CCc1cc(C(=O)N/N=C/c2ccc(O)cc2O)c2ccccc2n1 was read as HSF1 inh inactive, HIF activator 29, HSF-1 act inactive, Calb FLC inactive and T cruzi inh inactive.
Clc1ccc(C2CSc3c4ncnc-4ncn32)cc1 (stereo not given) was read as HSF1 inh inactive, HIF activator inactive, HSF-1 act inactive, Calb FLC inactive and T cruzi inh inactive.
Screening CSc1ccc(/C=N\Nc2nncn2N)cc1 returned HSF1 inh inactive, HIF activator inactive, HSF-1 act 94.9, Calb FLC inactive and T cruzi inh inactive.
Screening Cc1c(-n2c(=O)n(Cc3ccccc3)c(=O)c3[nH]cnc32)cccc1S(C)=O (stereo not given) returned HSF1 inh inactive, HIF activator inactive, HSF-1 act inactive, Calb FLC inactive and T cruzi inh inactive.
For COc1cc(/C=C/C(=O)NC2CCCCC2)cc(OC)c1OC the results were HSF1 inh inactive, HIF activator inactive, HSF-1 act inactive, Calb FLC inactive and T cruzi inh inactive.
For COCCCNC(=O)c1ccc2c3c(onc13)-c1ccccc1C2=O the results were HSF1 inh inactive, HIF activator inactive, HSF-1 act 139, Calb FLC inactive and T cruzi inh inactive.
For Cc1ccc(C(=O)Oc2oc(-c3ccccc3)nc2C=Nc2ccc(N(C)C)cc2)cc1 the results were HSF1 inh inactive, HIF activator inactive, HSF-1 act 144, Calb FLC inactive and T cruzi inh inactive.
For CCCC12CN3CC(C)(CN(C1)C3c1ccc([N+](=O)[O-])o1)C2=O (stereo not given) the results were HSF1 inh inactive, HIF activator inactive, HSF-1 act inactive, Calb FLC inactive and T cruzi inh inactive.
COc1cc(Cl)ccc1OCc1cc(C(=O)N2C[C@@H]3CCC[C@H]2C3)no1 was read as HSF1 inh inactive, HIF activator inactive, HSF-1 act 56, Calb FLC inactive and T cruzi inh inactive.
`O=C(/C=C/c1ccccc1Cl)c1ccccc(=O)c1O` gave HSF1 inh inactive, HIF activator inactive, HSF-1 act inactive, Calb FLC inactive and T cruzi inh 58.
Cc1cccc(N2CC(c3nc4ccccc4[nH]3)CC2=O)c1 (stereo not given) was read as HSF1 inh inactive, HIF activator inactive, HSF-1 act inactive, Calb FLC inactive and T cruzi inh inactive.
`CC(C)c1ccc(-c2csc3ncnc(N4CCN(C)CC4)c23)cc1` gave HSF1 inh inactive, HIF activator inactive, HSF-1 act inactive, Calb FLC inactive and T cruzi inh inactive.
For Cc1ccc(S(=O)(=O)CC(C)N2CCOCC2)c(S(=O)(=O)CC(C)N2CCOCC2)c1 (stereo not given) the results were HSF1 inh inactive, HIF activator inactive, HSF-1 act inactive, Calb FLC 103.0 and T cruzi inh inactive.
Screening CN(C)c1cc(N/N=C/c2ccc(Cl)cc2)nc(N(C)C)n1 returned HSF1 inh inactive, HIF activator inactive, HSF-1 act inactive, Calb FLC 98 and T cruzi inh inconclusive.
CC(=O)Nc1cccc(NC(=O)CSc2nnc(Cc3cccn3C)n2-c2ccc(F)cc2)c1 was read as HSF1 inh -64.8, HIF activator inactive, HSF-1 act inactive, Calb FLC inactive and T cruzi inh inactive.
COc1cccc(/C=N\NC(=O)c2ccc(Cn3cc(Br)c([N+](=O)[O-])n3)o2)c1O was read as HSF1 inh inactive, HIF activator 18, HSF-1 act inactive, Calb FLC 102 and T cruzi inh 64.
Screening O=[N+]([O-])c1ccc(Sc2nc3ccccc3o2)c([N+](=O)[O-])c1 returned HSF1 inh inactive, HIF activator inactive, HSF-1 act 230.3, Calb FLC 93.2 and T cruzi inh 54.7.
For Cc1ccc(/C(N)=N/OC(=O)N2CCOCC2)cc1 the results were HSF1 inh inactive, HIF activator inactive, HSF-1 act inactive, Calb FLC inactive and T cruzi inh 55.
COC(=O)c1cc(NC(=O)c2cc(-c3ccccc3Cl)oc2C(F)(F)F)ccc1N1CCOCC1 was read as HSF1 inh inactive, HIF activator inactive, HSF-1 act inactive, Calb FLC inactive and T cruzi inh inactive.
